This is a sample that favours compounds with a hit; in the whole collection about 3% have one here.
MEKK2wt PB1 HTS = raises or lowers MEK5 binding to wildtype human MEKK2 PB1 domain. bead flow cytometry, Alexa488-MEK5 binding to MEKK2 WT; actives lie on both sides. actives 1.1% (n = 290,000). AID 1531. Q9Y2U5. binding response (% of control), % at 10 µM; in the data active means binding response below about 67% or above about 130%
Apaf1 inhib = blocks human Apaf-1 apoptosome activity. O14727. reconstituted apoptosome caspase-3 activity, DEVD-Rh110 fluorescence. inhibition, % at 20 µM. actives 0.71% (n = 330,000); active means inhibition of at least 40% at 20 µM;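 further: plate controls were DMSO wells for no effect and DEVD-CHO caspase inhibitor wells for full effect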
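Assay system – apoptosome proteins · Medium – Hepes buffer, pH 7.5 · Also added – cytochrome c with DEVD-Rh110 · Timing – 30 min compound preincubation, 50 min activation, room temperature · Detection – Rh110 fluorescence, excitation 480 nm, emission 540 nm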
UCH37 inh = human UCH37 deubiquitinating enzyme inhibition. actives 0.33% (n = 330,000). inhibition, % (no concentration beside the values). purified proteasome/UCH37, Ub-AMC cleavage fluorescence;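 active means mean inhibition over replicate wells above about 20%, limit read from the data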;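 further: 0% = compound-free wells with enzyme and 100% = wells lacking proteasome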
Target sequence (Q9Y5K5 whole entry, looked up): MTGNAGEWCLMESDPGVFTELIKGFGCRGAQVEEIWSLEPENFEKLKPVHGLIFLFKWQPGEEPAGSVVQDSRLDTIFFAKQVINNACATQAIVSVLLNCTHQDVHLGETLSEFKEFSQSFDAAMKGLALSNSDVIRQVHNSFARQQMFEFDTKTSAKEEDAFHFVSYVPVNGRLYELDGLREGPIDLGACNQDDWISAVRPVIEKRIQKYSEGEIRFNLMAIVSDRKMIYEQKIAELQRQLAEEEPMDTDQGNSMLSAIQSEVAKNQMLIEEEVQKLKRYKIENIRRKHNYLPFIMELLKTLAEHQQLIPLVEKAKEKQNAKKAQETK
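Signal – fluorescence, ex 355 nm, em 460 nm · System – Proteasome-bound UCH37 · Input – 0.15 nM proteasome as dispensed · Timing – 30 min preincubation with enzyme, 25 min cleavage at room temperature · Read-out basis – percent inhibition of cleavage signal versus uninhibited and no-proteasome wells · Medium – Tris-HCl pH 7.4 with ATP-MgCl2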
MEKK3 PB1 HTS = MEKK3-MEK5 PB1 interaction, increase or decrease; Q99759; bead-based flow cytometry, Alexa488-MEK5 binding to MEKK3; actives lie on both sides; 0 = blocked by unlabeled MEK5, 100 = vehicle; binding response (% of control), % at 10 µM; actives 1.4% (n = 290,000); AID 1529;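 active means binding response more than 3 SD above or below the average of its plate-row segment, actives on both sides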;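 further: Alexa488 bead fluorescence after subtracting the streptavidin-only scavenger bead signal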
MEKK2 mut-MEK5 = signal of MEK5 binding to mutant human MEKK2 PB1 domain; AID 1530; bead flow cytometry, Alexa488-MEK5 binding to MEKK2 mutant; actives 0.35% (n = 290,000); percent response, % at 10 µM; in the data active means percent response above about 24%, passing the limit was not always enough
UBC13 inh = human UBC13 polyubiquitination inhibition | UBC13 polyubiquitin chain formation, TR-FRET | inhibition, % at 20 µM | actives 0.47% (n = 330,000) | AID 485273; in the data active means inhibition above about 45%, passing the limit was not always enough
Target sequence (P61088 whole entry, looked up): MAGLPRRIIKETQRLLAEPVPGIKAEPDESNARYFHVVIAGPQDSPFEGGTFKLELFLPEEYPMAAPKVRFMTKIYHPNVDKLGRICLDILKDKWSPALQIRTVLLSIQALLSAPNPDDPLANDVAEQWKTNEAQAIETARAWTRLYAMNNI
MEKK2wt confirm = raises or lowers MEK5 binding to wildtype human MEKK2, retest | actives 2.4% (n = 5,900) | binding response (% of control), % at 10 µM | bead flow cytometry, Alexa488-MEK5 binding to MEKK2 WT; actives lie on both sides | shares compounds with MEKK3 PB1 HTS | AID 1892; in the data active means binding response below about 16% or above about 210%; inactive means in between
MEKK2mut-MEK5 = signal of MEK5 binding to mutant human MEKK2, retest. percent response, % at 10 µM. actives 2% (n = 5,900). shares compounds with MEKK3 PB1 HTS. AID 1893. bead flow cytometry, Alexa488-MEK5 binding to MEKK2 mutant; in the data active means percent response mostly above about 71%, no sharp cut-off; inactive means mostly below about 38%;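 further: higher means compound restores mutant binding toward wildtype level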
MEKK3-MEK5 inh = MEKK3-MEK5 PB1 inhibition, single concentration confirmation. shares compounds with MEKK3 PB1 HTS. bead flow cytometry, Alexa488-MEK5 binding to MEKK3; hits give low values. binding response (% of control), % at 10 µM. actives 1.8% (n = 5,900). AID 1894;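 active means binding response below 72% of control, or above a set upper limit, though filed actives all read lower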;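 further: 100% = DMSO only wells and 0% = binding blocked by excess unlabeled MEK5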
* marks the source's active call; other numbers are inactive results; i = inactive; x = no result given; [ ] = dose if it differs, or a comment.

SMILES	MEKK2wt PB1 HTS	Apaf1 inhib	UCH37 inh	MEKK3 PB1 HTS	MEKK2 mut-MEK5	UBC13 inh	MEKK2wt confirm	MEKK2mut-MEK5	MEKK3-MEK5 inh
c1ccc(COc2ccc(-c3sc(Nc4ccccc4)n[n+]3-c3ccccc3)cc2)cc1	221.0*	8.6	x	109.0	38.0*	-22.8	185.0	55.0	110.0
C#CCOCCOCCOCCNc1nc(N2CCN(C(=O)CCCCCCCCCCNC(=O)[C@H](CO)n3cc(CCCSC)nn3)CC2)nc(N2CCN(C(=O)CCCCCCCCCCNC(=O)[C@H](CO)n3cc(CCCSC)nn3)CC2)n1	x	25.6	1.0	x	x	2.6	x	x	x
COc1ccc(C2CC(c3cccs3)=NN2S(=O)(=O)c2ccc(C)cc2)cc1 (stereo not given)	126.0	0.7	2.6	118.0	11.0	-4.6	x	x	x
Cc1cc(NS(=O)(=O)c2ccc(NC(=O)CCCOc3ccccc3C)cc2)no1	96.0	-2.6	-1.3	101.0	0.0	-7.1	x	x	x
O=C(NCCOc1nc(N2CCOCC2)nc(N2CCOCC2)n1)Nc1ccccc1	110.0	2.3	3.4	106.0	4.0	7.7	x	x	x
CNC(=O)c1cc2ccccc2o1	119.0	9.6	4.8	124.0*	7.0	-4.9	91.0	-6.0	90.0
OCC[C@@H]1C[C@@H](O)[C@H](O)[C@]2(CCCO2)O1	106.0	-1.3	5.4	108.0	5.0	0.8	x	x	x
COCCCN=CC1=C(O)CC(c2ccccc2)CC1=O (stereo not given)	103.0	4.8	2.4	103.0	0.0	-2.0	x	x	x
COc1ccc(N(CC(=O)N2CCN(c3ccc(F)cc3)CC2)S(=O)(=O)c2c(C)n[nH]c2C)cc1	108.0	8.8	-1.2	128.0*	-1.0	-1.5	95.0	-8.0	98.0
Cc1cc(C)cc(NC(=O)C2(c3cccs3)CCOCC2)c1	114.0	-7.5	5.2	136.0*	1.0	7.5	95.0	-7.0	96.0
O=C(NN=Cc1cccnc1)c1ccc(Cn2cc([N+](=O)[O-])cn2)o1	x	x	5.8	x	x	x	x	x	x
CCOC(=O)c1c(-c2ccccc2)oc2ccc(OC(C)C(=O)O)cc12 (stereo not given)	105.0	-0.6	x	101.0	5.0	14.6	x	x	x
CC(=O)NC(C)(C)C1CC=C(C)C(=NO)C1 (stereo not given)	x	x	0.8	x	x	x	x	x	x
CCOc1ccc(Cl)cc1/C=N/O	99.0	-10.5	x	101.0	3.0	12.3	x	x	x
CCC(=O)Nc1ccc(Cl)c(NC(=S)NC(=O)COc2ccc(Cl)cc2)c1	97.0	12.1	0.6	74.0*[inhibitor]	-1.0	-16.3	103.0	3.0	103.0
N#C/C(=C\c1ccccc1[N+](=O)[O-])C(=O)NC1CCCCC1	47.0*[inhibitor]	1.9	5.5	40.0*[inhibitor]	-17.0	7.8	97.0	-6.0	99.0
CCCCNCC(=O)Nc1sc(C)c(C)c1C(=O)OCC	102.0	8.5	4.7	79.0*[inhibitor]	-2.0	9.6	108.0	8.0	108.0
CCc1nc(N2CCN(C(=O)c3ccco3)CC2)c2oc3ccccc3c2n1	88.0	x	0.0	77.0	-6.0	x	x	x	x
CCOP(=O)(c1ccccc1)C(O)c1ccc(Br)cc1 (stereo not given)	106.0	-1.3	2.1	134.0*	0.0	-3.2	97.0	-8.0	91.0
COc1cccc(/C=N/NC(=O)c2cc3c(OC)cccc3[nH]2)c1O	96.0	-1.4	x	97.0	-5.0	-9.4	x	x	x
O=C(NCCCc1ccccc1)C1CCN(c2nnc(-n3cccc3)s2)CC1	105.0	20.2	3.7	104.0	3.0	2.8	x	x	x
CCOC(=O)C1=C(N)OC2=C(C(=O)CC(C)(C)C2)C1c1ccc(CC)s1 (stereo not given)	41.0*[inhibitor]	6.8	2.7	40.0*[inhibitor]	-15.0	0.9	95.0	-4.0	102.0
CCc1cc2c3c(c1)C(C)CC(C)(C)N3C(=O)/C2=C1\SC(=O)NC1=O (stereo not given)	94.0	2.6	x	102.0	0.0	-24.4	x	x	x
COc1ccc(Nc2cc(C(=O)NCCCN3CCOCC3)c3ccccc3n2)cc1OC	112.0	0.7	2.2	109.0	5.0	4.8	x	x	x
CC1=NN(c2ccc(Cl)cc2)C(=O)C1	95.0	39.3	1.3	104.0	-4.0	-9.8	x	x	x
SMILES	MEKK2wt PB1 HTS	Apaf1 inhib	UCH37 inh	MEKK3 PB1 HTS	MEKK2 mut-MEK5	UBC13 inh	MEKK2wt confirm	MEKK2mut-MEK5	MEKK3-MEK5 inh
COC(=O)c1sc(NC(=O)COc2cccc(C)c2)nc1C	114.0	-4.6	5.5	141.0*	2.0	2.1	66.0	-26.0	62.0*
CCN(CC)CCCN(C(=O)c1cccs1)c1nc(-c2ccc(OC)cc2)cs1	143.0*	25.4	4.0	97.0	2.0	13.5	116.0	13.0	104.0
Cc1nn(Cc2cccc(C(=O)Nn3cc([N+](=O)[O-])cn3)c2)c(C)c1[N+](=O)[O-]	104.0	19.5	8.0	128.0*	0.0	-9.1	96.0	-12.0	97.0
C/C=C(\C)C(=O)NCCN1C2=NC[C@H](Cc3ccccc3)N2C[C@H]1Cc1ccc(O)cc1	153.0*	-4.3	0.3	108.0	36.0	18.4	122.0	10.0	99.0
CCOc1cc(C)c(Cl)cc1S(=O)(=O)NCc1ccc2c(c1)OCO2	88.0	9.3	-3.0	81.0*[inhibitor]	-8.0	1.8	102.0	2.0	103.0
COc1ccc(-c2ccnc3c(C#N)cnn23)cc1	68.0	-9.3	i	65.0	-38.0	17.4	x	x	x
CCOc1ccc(S(=O)(=O)N(C)c2ccc(OCC(=O)N3c4ccc(C)cc4C4CN(C)CCC43)cc2)cc1 (stereo not given)	140.0*	1.6	1.0	108.0	37.0	-2.2	127.0	15.0	101.0
CCOc1ccccc1-c1nc2c(s1)CCc1onc(-c3ccc(OC)cc3)c1-2	97.0	8.7	1.4	101.0	3.0	22.2	x	x	x
Cc1n[nH]c(=O)nc1N/N=C/c1ccc(O)c([N+](=O)[O-])c1	107.0	-3.5	x	129.0*	1.0	-75.2	99.0	0.0	102.0
CC(=O)N1CCN(c2ccc(Nc3ncnc4c3oc3ccccc34)cc2)CC1	89.0	10.8	3.7	81.0*[inhibitor]	-12.0	-11.3	106.0	8.0	101.0
O=C(O)CCC(NS(=O)(=O)c1ccc(N2CCCC2=O)cc1)C(=O)O (stereo not given)	100.0	-20.7	0.8	102.0	2.0	10.7	x	x	x
CCCOc1ccc2c(c1)C(=NN=C(N)N)c1cc(OCCC)ccc1-2	191.0*	25.8	5.1	99.0	32.0*	44.8	249.0*	88.0*	111.0
